Only some compounds are listed: those with a hit (about 6.3% of all), similar ones and a draw of the others.
MT1-MMP txn act – MT1-MMP promoter transcription activation | HT1080 MT1-MMP promoter luciferase reporter, luminescence, overnight; stronger effect = higher value | activation factor at 10 µM | hit rate 0.16% among 86,000 | AID 750;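 active means activation factor of at least 2 for MT1-MMP transcription at 10 µM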
M1 antag – M1 muscarinic receptor (rat) antagonism; CHO-M1 cells, Fluo-4 calcium, ACh EC80 antagonist mode; stronger effect = lower value; B-score at 10 µM; AID 628; P08482; hit rate 3.4% among 64,000;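 active means calcium fluorescence response, raw or row-and-column corrected B-score, differing from the plate sample mean either way at a set confidence level, mostly lower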
RORa activator – activators of human nuclear receptor RORA; CHO-K1 Gal4-RORA LBD luciferase reporter, luminescence; percent increase over mock-subtracted basal signal; activation, % at 10 µM; P35398; hit rate 1.5% among 65,000;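 active means activation above the mean of all tested compounds plus 3 SD, cut at about 49% in these data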
SF1 activator – activators of human nuclear receptor SF-1; hit rate 1.9% among 65,000; Q13285; CHO-K1 Gal4-SF-1 LBD luciferase reporter; % increase over DMSO SF-1-specific signal; activation, % at 10 µM;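 active means activation above the mean activation of all tested compounds plus 3 SD, cut at about 50% in these data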
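Assay system: CHO-K1 cells co-transfected with Gal4 DBD–human SF-1 LBD, 5xGal4 luciferase reporter; doses: 10 µM only; incubation: 20 h compound exposure at 37 °C after 1 h cell settling; signal: luciferase light emission; evaluation: percent activation versus DMSO; repeats: one test per compound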
M1 agonist – activates the M1 muscarinic receptor | AID 626 | hit rate 3% among 64,000 | CHO-M1 cells, Fluo-4 calcium fluorescence, agonist mode; stronger effect = higher value | B-score at 10 µM;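 active means fluorescence rise, raw or as B-score row- and column-corrected plate score, outside the 99.7% band of its plate's samples, either direction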
Of the large screens only hits and unclear results are named; the others gave an inactive call.

CCCCCCC1CC(CSc2ncn[nH]2)OC1=O (configuration not stated)	none
CN(C)c1nc(OCCOC(=O)COc2ccc(Cl)cc2Cl)nc(N(C)C)n1	none
CCSc1nc2cc(C(=O)OC)ccc2c(=O)n1CC	none
CN(C(=O)c1cccnc1)c1nnc(-c2ccccn2)s1	SF1 activator 69.9
CC(=O)Nc1ccc(Nc2ncnc3c2cnn3-c2ccccc2)cc1	RORa activator 55
Brc1ccc(-c2noc(CCc3ccccc3)n2)o1	none
CC1CCCCN1C(=O)C1CC(c2ccc(F)cc2)=NO1 (configuration not stated)	RORa activator 49, SF1 activator 63
COc1ccccc1Nc1nc(N)nc(CN2CCCCCC2)n1	none
c1ccc(CSc2ncn(-c3ccccc3)n2)cc1	SF1 activator 81.0
C/C(N)=C(/C#N)C(=O)COC(=O)c1cc(C)n(-c2ccc(F)cc2)c1C	RORa activator 67.3, SF1 activator 64.7
Cc1ccc(CNC(=O)[C@H](C)[C@H]2C[C@]2(C)[C@H](NC(=O)OCc2ccccc2)c2ccccc2)c(F)c1F	none (no result: M1 antag, RORa activator, SF1 activator, M1 agonist)
COc1cccc(N2CCN(C(=O)c3ccc4nc(N5CCCCC5)sc4c3)CC2)c1	RORa activator 78, SF1 activator 89
CCOC(=O)Cn1nnnc1CN(Cc1ccccc1)Cc1cc2cc(CC)ccc2[nH]c1=O	RORa activator 58
Cc1cccn2c(=O)c3cc(C(=O)NCCN4CCOCC4)c(=N)n(CCc4ccccc4)c3nc12	none
CCCn1nnc(NC(=O)c2cc3ccccc3o2)n1	RORa activator 49
CCC(Sc1nc(C)cc(=O)[nH]1)C(=O)Nc1nc(-c2ccccc2)cs1 (configuration not stated)	none (no result: M1 antag, RORa activator, SF1 activator, M1 agonist)
O=C(CCc1ccc(S(=O)(=O)N2CCOCC2)cc1)OCc1nc2ccccc2s1	SF1 activator 59
COc1ccc(Nc2ncnc3c2cnn3-c2ccccc2)cc1OC	none
CCOC(=O)c1csc(NC(=O)c2ccccc2)n1	RORa activator 79.0, SF1 activator 63.2
COc1ccc(-c2coc3cc(O)ccc3c2=O)cc1OC	RORa activator 78
CC(=O)Nc1ccc(N2CCN(Cc3ccccc3F)CC2)cc1	none
C=CCOc1ccccc1CN1CCSCC1	none
CCc1c(C(=O)O)[nH]c2ccc(Br)cc12	none
Cc1cc(NCCCN2CCOCC2)n2ncc(-c3ccc(Cl)cc3)c2n1	RORa activator 62, SF1 activator 70
Cc1cc(C(=O)COc2cccc(-n3cnnn3)c2)c(C)n1-c1ccccc1	none
Cc1cc(=O)oc(C)c1C(=O)NCCCN1CCN(c2ccc(F)cc2)CC1	none
c1ccc(-c2ccc(-c3cnc4n3CCCCC4)cc2)cc1	none (no result: M1 antag, RORa activator, SF1 activator, M1 agonist)
Cc1ccccc1-c1nc(-c2cccnc2)no1	SF1 activator 67
O=c1cc(Nc2ccc3c(c2)OCCO3)[nH]c(=O)n1-c1ccc(Cl)cc1	RORa activator 50.0
N#Cc1c(N)sc2c1CCCCCC2	none
Fc1ccc(-c2nc3nc4ccccc4nc3n2Cc2ccco2)cc1	none
Cc1nn(C(=O)c2cccs2)c(N)c1-c1ccccc1	RORa activator 57, SF1 activator 54
CC(=O)N1CCCc2cc(S(=O)(=O)N3CCC(C)CC3)ccc21	none (no result: M1 antag, RORa activator, SF1 activator, M1 agonist)
CSc1nc2ccc3nc(NC(=O)c4cccs4)sc3c2s1	SF1 activator 64
CCOC(=O)C1CCN(c2nc3ccccc3nc2C(C#N)C(=O)NCCc2ccccc2)CC1 (configuration not stated)	M1 agonist 33
Cn1c(SCc2ccccc2F)nnc1-c1cnccn1	RORa activator 65

High-throughput results (PubChem)
